# Measured values: ChEMBL document CHEMBL1139985, “Discovery of (S)-2-((S)-2-(3,5-difluorophenyl)-2-hydroxyacetamido)-N-((S,Z)-3-methyl-4-oxo-4,5-dihydro-3H-benzo[d][1,2]diazepin-5-yl)propanamide (BMS-433796): a gamma-secretase inhibitor with Abeta lowering activity in a transgenic mouse model of Alzheimer's disease” (Bioorg Med Chem Lett, 2007)
# Activity calls are given as the source filed them. No cut-off for these calls is given here.
# Tests used:
# [1] = target: Gamma-secretase; assay: Inhibition of gamma secretase assessed as reduction of amyloid beta level in H4 cells; type: cell-based, Homo sapiens
# Summary of the method: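 H4 cells; Aβ40 lowering measured in a cell-based assay; IC50 values are means of two experiments, 16 data points each, intra-assay variance <10%.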
# [2] = system: Mus musculus; assay: Inhibition of beta amyloid peptide in po dosed Tg2576 mouse plasma after 3 hrs; type: functional
# Summary of the method: (§1)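 Tg2576 mice dosed orally; brain and plasma Aβ measured 3 h after dosing; ED50 derived from dose-dependent Aβ reduction.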
# [3] = Drug level in Tg2576 mouse plasma at 30 umol/kg, po after 3 hrs; type: ADME, organism-based; details: read-out: Drug uptake
# Summary of the method: (§2)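 Tg2576 mice, single oral dose of 30 µmol/kg; brain and plasma sampled 3 h after dosing for Aβ (% inhibition) and compound levels; n = 7-10; means ± SEM.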
# [4] = system: Mus musculus; assay: Inhibition of beta amyloid peptide in Tg2576 mouse brain at 30 umol/kg, po after 3 hrs; type: functional; summary of the method: as §2
# [5] = Drug level in Tg2576 mouse brain at 30 umol/kg, po after 3 hrs; type: ADME, organism-based; details: read-out: Drug uptake; summary of the method: as §2
# [6] = system: Mus musculus; assay: Inhibition of beta amyloid peptide in Tg2576 mouse plasma at 30 umol/kg, po after 3 hrs; type: functional; summary of the method: as §2
# [7] = Terminal half life in Sprague-Dawley rat at 2.3 umol/kg, iv; type: ADME, organism-based; details: in vivo
# [8] = system: Mus musculus; assay: Inhibition of beta amyloid peptide in Tg2576 mouse brain at 4 umol/kg, po qd after 1 day; type: functional; set-up: scale not given: the % may be the effect or the level left
# Summary of the method: (§3)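 Tg2576 mice dosed orally at 4 or 30 µmol/kg, once daily for 1 or 14 days or twice daily (30 µmol/kg); brain Aβ inhibition measured.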
# [9] = organism: Mus musculus; assay: Increase in beta amyloid peptide in Tg2576 mouse plasma after 24 hrs; type: functional
# [10] = Clearance in Sprague-Dawley rat at 2.3 umol/kg, iv; type: ADME, organism-based; details: in vivo
# [11] = system: Mus musculus; assay: Inhibition of beta amyloid peptide in Tg2576 mouse brain at 30 umol/kg, po, qd after 14 days; type: functional; set-up: scale not given: the % may be the effect or the level left; summary of the method: as §3
# [12] = organism: Mus musculus; assay: Reduction of beta amyloid peptide in Tg2576 mouse brain after 12 hrs; type: functional, organism-based
# [13] = Oral bioavailability in Sprague-Dawley rat at 35 umol/kg; type: ADME, organism-based; details: in vivo
# Summary of the method: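 Rats dosed orally with a PEG-400 suspension at 35 µmol/kg; bioavailability from plasma exposure.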
# [14] = Inhibition of human Cytochrome P450; type: ADME
# Summary of the method: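 Inhibition of human CYPs measured in vitro as IC50.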
# [15] = organism: Mus musculus; assay: Reduction of beta amyloid peptide in Tg2576 mouse plasma after 12 hrs; type: functional, organism-based
# [16] = system: Mus musculus; assay: Inhibition of beta amyloid peptide in Tg2576 mouse brain at 30 umol/kg, po bid after 14 days; type: functional; set-up: scale not given: the % may be the effect or the level left; summary of the method: as §3
# [17] = system: Mus musculus; assay: Inhibition of beta amyloid peptide in Tg2576 mouse brain at 4 umol/kg, po qd after 14 days; type: functional; set-up: scale not given: the % may be the effect or the level left; summary of the method: as §3
# [18] = system: Mus musculus; assay: Inhibition of beta amyloid peptide in po dosed Tg2576 mouse brain after 3 hrs; type: functional, organism-based; summary of the method: as §1
# [19] = organism: Homo sapiens; assay: Ratio of IC50 for Notch processing to IC50 for amyloid beta processing
# [20] = system: Mus musculus; assay: Toxicity in Tg2576 mouse at 30 umol/kg, po bid after 10 days; type: organism-based; details: in vivo, 240 h
# Summary of the method: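 Tg2576 mice dosed orally at 30 µmol/kg twice daily; clinical signs, body weight and mortality monitored; intestinal histopathology assessed.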
# [21] = system: Mus musculus; assay: Inhibition of beta amyloid peptide in Tg2576 mouse brain at 30 umol/kg, po qd after 1 day; type: functional; set-up: scale not given: the % may be the effect or the level left; summary of the method: as §3
smiles,measurement,setting,value
C[C@H](NC(=O)Cc1cccc(F)c1)C(=O)NC1C(=O)N(C)N=Cc2ccccc21 (some centres undefined),IC50,[1],8 nM
C[C@H](NC(=O)[C@@H](O)c1cc(F)cc(F)c1)C(=O)NC1C(=O)N(C)N=Cc2ccccc21 (some centres undefined),IC50,[1],0.2 nM
C[C@H](NC(=O)Cc1cc(F)cc(F)c1)C(=O)NC1C(=O)N(C)NCc2ccccc21 (some centres undefined),IC50,[1],9 nM
same,ED50,[2],5 µmol/kg
same,concentration at 3 h,[3],205 nM
same,inhibition in vivo at 30 µmol/kg,[4],51%
same,concentration at 3 h,[5],6 nM
same,inhibition in vivo at 30 µmol/kg,[6],80%
CC(C)C[C@H](NC(=O)CC1CCCCC1)C(=O)NC1C(=O)N(C)N=Cc2ccccc21 (some centres undefined),IC50,[1],14 nM
C[C@H](NC(=O)Cc1ccc(F)cc1)C(=O)NC1C(=O)N(C)N=Cc2ccccc21 (some centres undefined),IC50,[1],59 nM
CC1=NN(C)C(=O)C(NC(=O)[C@H](C)NC(=O)Cc2ccoc2)c2ccccc21 (some centres undefined),IC50,[1],2 nM
CC(C)C[C@H](NC(=O)Cc1ccsc1)C(=O)NC1C(=O)N(C)N=Cc2ccccc21 (some centres undefined),IC50,[1],0.7 nM
CC(C)C[C@H](NC(=O)[C@@H](O)c1ccccc1)C(=O)NC1C(=O)N(C)N=Cc2ccccc21 (some centres undefined),IC50,[1],0.4 nM
C[C@H](NC(=O)[C@@H](O)c1cc(F)cc(F)c1)C(=O)N[C@@H]1C(=O)N(C)N=Cc2ccccc21,half-life,[7],4.6 h
same,IC50,[1],0.3 nM
same,concentration at 3 h,[3],1960 nM
same,Activity,[8],25%
same,Activity,[9],60%
same,clearance,[10],5.2 mL/min/kg
same,Activity,[11],89%
same,inhibition in vivo at 30 µmol/kg,[4],90%
same,Activity,[12],Active
same,bioavailability,[13],31%
same,IC50,[14],> 100000 nM
same,Activity,[15],Active
same,Activity,[16],98%
same,concentration at 3 h,[5],133 nM
same,Activity,[17],38%
same,Activity,[18],Active
same,Ratio IC50,[19],0.5
same,inhibition in vivo at 30 µmol/kg,[6],88%
same,Activity,[20],Toxic
same,Activity,[21],83%
CC(C)C[C@H](NC(=O)Cc1cc(F)cc(F)c1)C(=O)NC1C(=O)N(C)N=Cc2ccccc21 (some centres undefined),IC50,[1],0.5 nM
C[C@H](NC(=O)[C@@H](O)c1cc(F)cc(F)c1)C(=O)N[C@H]1C(=O)N(C)N=Cc2ccccc21,IC50,[1],30 nM
same,concentration at 3 h,[3],546 nM
same,inhibition in vivo at 30 µmol/kg,[4],29%
same,concentration at 3 h,[5],72 nM
C[C@H](NC(=O)Cc1ccc2ccccc2c1)C(=O)NC1C(=O)N(C)N=Cc2ccccc21 (some centres undefined),IC50,[1],269 nM
C[C@H](NC(=O)C(=O)c1cc(F)cc(F)c1)C(=O)NC1C(=O)N(C)N=Cc2ccccc21 (some centres undefined),IC50,[1],1 nM
same,concentration at 3 h,[3],2090 nM
same,inhibition in vivo at 30 µmol/kg,[4],92%
same,concentration at 3 h,[5],280 nM
same,inhibition in vivo at 30 µmol/kg,[6],98%
CC(C)N1N=Cc2ccccc2C(NC(=O)[C@H](C)NC(=O)Cc2cc(F)cc(F)c2)C1=O (some centres undefined),IC50,[1],4 nM
CC(C)C[C@H](NC(=O)Cc1ccccc1F)C(=O)NC1C(=O)N(C)N=Cc2ccccc21 (some centres undefined),IC50,[1],22 nM
C[C@H](NC(=O)Cc1ccsc1)C(=O)NC1C(=O)N(C)N=Cc2ccccc21 (some centres undefined),IC50,[1],1 nM
C[C@H](NC(=O)[C@H](O)c1cc(F)cc(F)c1)C(=O)N[C@@H]1C(=O)N(C)N=Cc2ccccc21,IC50,[1],10 nM
same,concentration at 3 h,[3],2750 nM
same,inhibition in vivo at 30 µmol/kg,[4],91%
same,concentration at 3 h,[5],202 nM
same,Activity,[18],Active
same,inhibition in vivo at 30 µmol/kg,[6],86%
C[C@H](NC(=O)Cc1cccs1)C(=O)NC1C(=O)N(C)N=Cc2ccccc21 (some centres undefined),IC50,[1],3 nM
CC(C)C[C@H](NC(=O)Cc1ccc(F)cc1)C(=O)NC1C(=O)N(C)N=Cc2ccccc21 (some centres undefined),IC50,[1],14 nM
C[C@H](NC(=O)Cc1cccnc1)C(=O)NC1C(=O)N(C)N=Cc2ccccc21 (some centres undefined),IC50,[1],162 nM
C[C@H](NC(=O)Cc1ccco1)C(=O)NC1C(=O)N(C)N=Cc2ccccc21 (some centres undefined),IC50,[1],24 nM
CC1=NN(C)C(=O)C(NC(=O)[C@H](C)NC(=O)Cc2cc(F)cc(F)c2)c2ccccc21 (some centres undefined),IC50,[1],1.3 nM
CC(C)C[C@H](NC(=O)[C@H](O)c1ccccc1)C(=O)NC1C(=O)N(C)N=Cc2ccccc21 (some centres undefined),IC50,[1],56 nM
C[C@H](NC(=O)[C@H](O)c1cc(F)cc(F)c1)C(=O)N[C@H]1C(=O)N(C)N=Cc2ccccc21,IC50,[1],750 nM
C[C@H](NC(=O)Cc1cccc(Cl)c1)C(=O)NC1C(=O)N(C)N=Cc2ccccc21 (some centres undefined),IC50,[1],10 nM
C[C@H](NC(=O)CC1CCCCC1)C(=O)NC1C(=O)N(C)N=Cc2ccccc21 (some centres undefined),IC50,[1],43 nM
C[C@H](NC(=O)Cc1cc(F)cc(F)c1)C(=O)NC1C(=O)N(C)N=Cc2ccccc21 (some centres undefined),IC50,[1],6 nM
same,concentration at 3 h,[3],199 nM
same,inhibition in vivo at 30 µmol/kg,[4],54%
same,concentration at 3 h,[5],12 nM
same,inhibition in vivo at 30 µmol/kg,[6],75%
CC(C)C[C@H](NC(=O)Cc1cccc(F)c1)C(=O)NC1C(=O)N(C)N=Cc2ccccc21 (some centres undefined),IC50,[1],2 nM
CC(C)C[C@H](NC(=O)Cc1cccs1)C(=O)NC1C(=O)N(C)N=Cc2ccccc21 (some centres undefined),IC50,[1],1.9 nM
